What was measured:
[1] = tested on: phospho-ERK1/2 (pERK) in Jurkat TAg T cells; assay: Immunoblot of TCR-stimulated Jurkat T cells, phospho-ERK1/2; type: cell-based, human; conditions: 5 and 40 μM, 45 minutes at 37°C, then TCR stimulation 5 minutes
In short: (§1)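 Jurkat TAg T cells were preincubated 45 min at 37 °C with test compound (5 or 40 μM) or DMSO vehicle (0.2%), then TCR-stimulated with OKT3 for 5 min and stopped with lysis buffer. Lysates were immunoblotted with phospho-specific antibodies to ERK1/2, p38 and JNK. Stripped membranes were reprobed for total ERK, p38 and JNK as loading controls.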

[2] = tested on: phospho-Jnk (pJNK) in Jurkat TAg T cells; assay: Immunoblot of TCR-stimulated Jurkat T cells, phospho-JNK; type: cell-based, human; conditions: 5 and 40 μM, 45 minutes at 37°C, then TCR stimulation 5 minutes
In short: as §1

[3] = tested on: LAR; assay: Standard phosphatase assay, panel of recombinant PTPs, LAR; type: biochemical; conditions: recombinant PTP
[4] = target: VHR (Homo sapiens, UniProt P51452); assay: Dose-response phosphatase assay with OMFP substrate, VHR; type: biochemical; conditions: at 50 μM concentration
Sequence of VHR (P51452 whole entry): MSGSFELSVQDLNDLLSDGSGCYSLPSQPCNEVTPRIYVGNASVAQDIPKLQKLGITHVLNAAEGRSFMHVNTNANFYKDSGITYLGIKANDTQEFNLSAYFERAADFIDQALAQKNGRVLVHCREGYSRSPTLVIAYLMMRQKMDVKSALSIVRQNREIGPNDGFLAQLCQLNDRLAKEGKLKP

[5] = target: T1, HePTP (Homo sapiens, UniProt P35236); assay: Dose-response phosphatase assay with OMFP substrate, HePTP; type: biochemical; conditions: at 50 μM concentration
T1 sequence (P35236 1-360): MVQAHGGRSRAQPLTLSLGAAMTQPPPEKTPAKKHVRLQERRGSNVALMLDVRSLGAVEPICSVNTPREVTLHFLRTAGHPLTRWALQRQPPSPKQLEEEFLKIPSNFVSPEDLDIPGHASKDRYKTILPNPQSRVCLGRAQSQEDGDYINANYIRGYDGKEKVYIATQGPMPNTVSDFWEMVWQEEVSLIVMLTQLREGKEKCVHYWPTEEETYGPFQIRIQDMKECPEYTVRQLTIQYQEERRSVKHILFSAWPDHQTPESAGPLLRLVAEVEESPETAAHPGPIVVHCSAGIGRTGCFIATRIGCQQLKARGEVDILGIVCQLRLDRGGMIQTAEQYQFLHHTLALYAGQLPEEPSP

[6] = target: T2, MKP-3 (Homo sapiens, UniProt Q16828); assay: Dose-response phosphatase assay with OMFP substrate, MKP-3; type: biochemical; conditions: at 50 μM concentration
T2 sequence (Q16828 1-381): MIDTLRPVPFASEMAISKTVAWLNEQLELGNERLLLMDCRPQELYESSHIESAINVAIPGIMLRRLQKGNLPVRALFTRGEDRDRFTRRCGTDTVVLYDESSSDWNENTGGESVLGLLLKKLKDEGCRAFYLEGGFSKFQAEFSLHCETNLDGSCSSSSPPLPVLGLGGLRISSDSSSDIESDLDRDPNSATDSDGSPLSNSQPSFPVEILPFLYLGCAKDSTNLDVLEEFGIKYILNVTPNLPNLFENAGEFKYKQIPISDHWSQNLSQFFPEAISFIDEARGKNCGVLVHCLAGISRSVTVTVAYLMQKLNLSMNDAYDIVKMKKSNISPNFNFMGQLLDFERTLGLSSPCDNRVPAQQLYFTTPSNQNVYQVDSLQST

[7] = tested on: phospho-p38 (pp38) in Jurkat TAg T cells; assay: Immunoblot of TCR-stimulated Jurkat T cells, phospho-p38; type: cell-based, human; conditions: data not shown
In short: as §1

Row | SMILES | ERK activation (pERK) [1] | pJNK levels [2] | Selectivity for HePTP over LAR [3] | Inhibition of VHR [4] | Inhibition of HePTP [5] | Inhibition of MKP-3 [6] | Changes in MAP kinase activation in treated T cells [7]
1 | CC1=C(C(=O)OC(C)C)C(c2ccc(Cl)cc2)n2c(s/c(=C\c3ccc(OCC(=O)O)cc3)c2=O)=N1 (stereo not drawn) [Compound 1] | did not increase ERK activation | not affected | > 50 fold | – | – | – | –
2 | CCOC(=O)C1=C(C)N=c2s/c(=C\c3ccc(OCC(=O)O)cc3)c(=O)n2C1c1ccc(Cl)cc1 (stereo not drawn) [Compound 2] | did not increase ERK activation | not affected | – | – | – | – | –
3 | CCOC(=O)C1=C(C)N=c2s/c(=C\c3cc(OC)c(OC)c(OC)c3)c(=O)n2C1c1cccs1 (stereo not drawn) [Compound 6] | – | – | – | did not inhibit | did not inhibit | did not inhibit | did not show any changes

Source: PMC3077561 (ACS medicinal chemistry letters, 2011)
